According to ChEMBL document CHEMBL1157020, “Antihyperglycemic activity of naphthylchalcones” (2010):
Activity calls are given as the source filed them. The calls are words filed in the database; no cut-off is given here.

Legend:
[1] = system: Rattus norvegicus; assay: Antidiabetic activity in hyperglycemic normal Wistar rat assessed as reduction of serum glucose level at 10 mg/kg, po up to 180 mins by glucose oxidase method; type: functional, organism-based; design: dose 10 mg/kg
Summary of the method: (§1)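 Male Wistar rats (180–210 g), fasted 16 h, given glucose 4 g/kg (8.9 M) plus compound 10 mg/kg in corn oil by oral gavage (0.5 mL); vehicle-treated and glucose-only controls. Tail-vein blood centrifuged, serum glucose by glucose oxidase before and at 15, 30, 60, 180 min. Lowering expressed versus hyperglycemic control; mean ± S.E.M., n = 8.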

[2] = system: Rattus norvegicus; assay: Antidiabetic activity in hyperglycemic normal Wistar rat assessed as reduction of serum glucose level at 10 mg/kg, po after 15 mins by glucose oxidase method relative to control; type: functional; design: scale not given: the % may be the effect or the level left; summary of the method: as §1
[3] = system: Rattus norvegicus; assay: Antidiabetic activity in hyperglycemic normal Wistar rat assessed as reduction of serum glucose level at 10 mg/kg, po after 60 mins by glucose oxidase method relative to control; type: functional; design: scale not given: the % may be the effect or the level left; summary of the method: as §1
[4] = system: Rattus norvegicus; assay: Antidiabetic activity in hyperglycemic normal Wistar rat assessed as reduction of serum glucose level at 10 mg/kg, po after 30 mins by glucose oxidase method relative to control; type: functional; design: scale not given: the % may be the effect or the level left; summary of the method: as §1
[5] = system: Rattus norvegicus; assay: Antidiabetic activity in hyperglycemic normal Wistar rat assessed as potentiation of glucose-induced serum insulin level at 10 mg/kg, po by ELISA relative control; type: functional, organism-based; design: dose 10 mg/kg
Summary of the method: (§2)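 Male Wistar rats (180–210 g), fasted 16 h, orally loaded with glucose 4 g/kg plus compound 10 mg/kg in corn oil by gavage; euglycemic and hyperglycemic control groups. Serum insulin by rat insulin ELISA (range 0.2–10 ng/mL; intra/inter-assay CV 3.22/6.95), absorbance 450 nm against standard curve. Increase versus hyperglycemic control at matched times; mean ± SEM, n = 8.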

[6] = system: Rattus norvegicus; assay: Antidiabetic activity in hyperglycemic normal Wistar rat assessed as potentiation of glucose-induced serum insulin level at 10 mg/kg, po after 60 mins by ELISA relative control; type: functional; summary of the method: as §2
[7] = system: Rattus norvegicus; assay: Antidiabetic activity in hyperglycemic normal Wistar rat assessed as potentiation of glucose-induced serum insulin level at 10 mg/kg, po after 30 mins by ELISA relative control; type: functional; summary of the method: as §2

Row | SMILES | Activity [1] | Activity [2] [%] | Activity [4] [%] | other results
1 | O=C(/C=C/c1ccc2ccccc2c1)c1ccccc1 | inactive |  |  | 
2 | O=C(/C=C/c1ccc([N+](=O)[O-])cc1)c1ccc2ccccc2c1 | inactive |  |  | 
3 | O=C(/C=C/c1ccc2ccccc2c1)c1cccc([N+](=O)[O-])c1 |  | 24 | 25 | Activity [3]: 14%
4 | O=C(/C=C/c1ccc2ccccc2c1)c1ccc([N+](=O)[O-])cc1 |  | 22 | 25 | Activity [3]: 19%; Activity [5]: Dose-dependent effect; Activity [6]: 104%; Activity [7]: 27%
5 | O=C(/C=C/c1cccc([N+](=O)[O-])c1)c1ccc2ccccc2c1 | Active |  |  | Activity [5]: Dose-dependent effect; Activity [6]: 88%; Activity [7]: 48%
6 | O=C(/C=C/c1cccc2ccccc12)c1cccc([N+](=O)[O-])c1 |  | 18 | 32 | 
7 | O=C(/C=C/c1ccc2ccccc2c1)c1ccccc1[N+](=O)[O-] | inactive |  |  | 
8 | O=C(/C=C/c1cccc2ccccc12)c1ccc([N+](=O)[O-])cc1 |  | 17 | 21 | 
9 | O=C(/C=C/c1ccc2ccccc2c1)c1ccc2ccccc2c1 | inactive |  |  | 
